Test results published in ChEMBL document CHEMBL5724801, “EUbOPEN Chemogenomics Library - Multiplex” (2024).
“And” between values parts separate entries of the source, which are not always exact repeats. Equal values may be shown once.

Tested on: U2OS
Assay: Multiplex assay against U2OS
Format: toxicity, cell-based
Details: human
How it was run: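 Live cells were stained at seeding with Hoechst33342, BioTracker Green Microtubule Cytoskeleton Dye, MitoTracker Red and Annexin V Alexa Fluor 680, then imaged on a CQ1 microscope at 37°C and 5% CO2 after compound addition. CellPathfinder machine-learning gating split cells into Hoechst high-intensity objects or normal cells. Normal cells were split into healthy, pyknosed or fragmented nuclei, and pyknosed cells into mitotic or apoptotic. Tubulin, mitochondrial-mass and membrane-permeability phenotypes are per cents of healthy-nucleus cells.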

[1] = 12 h, 1 µM, compound concentration 1 uM
[2] = 12 h, 10 µM, compound concentration 10 uM
[3] = 24 h, 1 µM, compound concentration 1 uM
[4] = 24 h, 10 µM, compound concentration 10 uM
[5] = 48 h, 1 µM, compound concentration 1 uM
[6] = 48 h, 10 µM, compound concentration 10 uM

SMILES: Cc1cccc(F)c1C(=O)Nc1cnc(-c2cc3c(cc2Cl)OC(F)(F)O3)cn1 [ZEGOCRACTIN]
- Population Apoptotic (%) [1]: 54.76% and 21.05%
- Population Fragmented Nuclei (%) [1]: 1.87% and 5.79%
- Population Healthy Nuclei (%) [1]: 86.93% and 78.51%
- Population Hoechst High Intensity Objects (%) [1]: 0%
- Population Membrane Permeable-Phenotype (%) [1]: 0.61% and 6.32%
- Population Mitochondria Different-Phenotype (%) [1]: 0% and 12.63%
- Population Mitotic Cells (%) [1]: 45.24% and 78.95%
- Population Normal (%) [1]: 100%
- Population Pyknosed Nuclei (%) [1]: 11.2% and 15.7%
- Population Tubulin-Different-Phenotype (%) [1]: 0.61% and 0%
- Population Apoptotic (%) [2]: 37.66% and 30.95%
- Population Fragmented Nuclei (%) [2]: 0.97% and 1.07%
- Population Healthy Nuclei (%) [2]: 80.39% and 76.47%
- Population Hoechst High Intensity Objects (%) [2]: 0.24% and 0%
- Population Membrane Permeable-Phenotype (%) [2]: 0.6% and 8.39%
- Population Mitotic Cells (%) [2]: 62.34% and 69.05%
- Population Normal (%) [2]: 99.76% and 100%
- Population Pyknosed Nuclei (%) [2]: 18.64% and 22.46%
- Population Tubulin-Different-Phenotype (%) [2]: 3.01% and 4.9%
- Total Cell Count [2]: 414 and 187
- Population Apoptotic (%) [3]: 49.12% and 21.74%
- Population Fragmented Nuclei (%) [3]: 2.5% and 3.68%
- Population Healthy Nuclei (%) [3]: 86.54% and 82.21%
- Population Hoechst High Intensity Objects (%) [3]: 0%
- Population Membrane Permeable-Phenotype (%) [3]: 0.22% and 5.22%
- Population Mitochondria Different-Phenotype (%) [3]: 0.22% and 7.46%
- Population Mitotic Cells (%) [3]: 50.88% and 78.26%
- Population Normal (%) [3]: 100%
- Population Pyknosed Nuclei (%) [3]: 10.96% and 14.11%
- Population Tubulin-Different-Phenotype (%) [3]: 0.89% and 0.75%
- Population Apoptotic (%) [4]: 37.72% and 34.92%
- Population Fragmented Nuclei (%) [4]: 3.21% and 2.36%
- Population Healthy Nuclei (%) [4]: 75.24% and 67.92%
- Population Hoechst High Intensity Objects (%) [4]: 0%
- Population Membrane Permeable-Phenotype (%) [4]: 2.76% and 6.94%
- Population Mitotic Cells (%) [4]: 62.28% and 65.08%
- Population Normal (%) [4]: 100%
- Population Pyknosed Nuclei (%) [4]: 21.55% and 29.72%
- Population Tubulin-Different-Phenotype (%) [4]: 2.76% and 2.78%
- Total Cell Count [4]: 529 and 212
- Population Apoptotic (%) [5]: 35.96% and 56%
- Population Fragmented Nuclei (%) [5]: 3.36% and 3.03%
- Population Healthy Nuclei (%) [5]: 87.83% and 87.5%
- Population Hoechst High Intensity Objects (%) [5]: 0%
- Population Membrane Permeable-Phenotype (%) [5]: 1.69% and 2.6%
- Population Mitochondria Different-Phenotype (%) [5]: 0.34% and 5.63%
- Population Mitotic Cells (%) [5]: 64.04% and 44%
- Population Normal (%) [5]: 100%
- Population Pyknosed Nuclei (%) [5]: 8.8% and 9.47%
- Population Tubulin-Different-Phenotype (%) [5]: 1.58% and 0.43%
- Population Apoptotic (%) [6]: 51.14% and 60.82%
- Population Fragmented Nuclei (%) [6]: 5.7% and 6.6%
- Population Healthy Nuclei (%) [6]: 63.11% and 59.72%
- Population Hoechst High Intensity Objects (%) [6]: 0.14% and 0%
- Population Membrane Permeable-Phenotype (%) [6]: 2.48% and 8.72%
- Population Mitotic Cells (%) [6]: 48.86% and 39.18%
- Population Normal (%) [6]: 99.86% and 100%
- Population Pyknosed Nuclei (%) [6]: 31.2% and 33.68%
- Population Tubulin-Different-Phenotype (%) [6]: 4.97% and 4.65%
- Total Cell Count [6]: 703 and 288

SMILES: COc1cccc2c1c(NS(=O)(=O)c1ccc(Cl)s1)nn2Cc1cccc(CNC(=O)C(C)(C)O)c1
- Population Apoptotic (%) [1]: 86% and 81%
- Population Fragmented Nuclei (%) [1]: 23% and 29%
- Population Healthy Nuclei (%) [1]: 67% and 64%
- Population Hoechst High Intensity Objects (%) [1]: 3% and 6%
- Population Membrane Permeable-Phenotype (%) [1]: 4% and 7%
- Population Mitochondria Different-Phenotype (%) [1]: 1% and 3%
- Population Mitotic Cells (%) [1]: 13% and 18%
- Population Normal (%) [1]: 96% and 93%
- Population Pyknosed Nuclei (%) [1]: 9% and 5%
- Population Tubulin-Different-Phenotype (%) [1]: 1% and 6%
- Total Cell Count [1]: 261 and 201
- Population Apoptotic (%) [2]: 76% and 83%
- Population Fragmented Nuclei (%) [2]: 26% and 25%
- Population Healthy Nuclei (%) [2]: 65% and 70%
- Population Hoechst High Intensity Objects (%) [2]: 1% and 5%
- Population Membrane Permeable-Phenotype (%) [2]: 6% and 8%
- Population Mitochondria Different-Phenotype (%) [2]: 2% and 3%
- Population Mitotic Cells (%) [2]: 23% and 16%
- Population Normal (%) [2]: 98% and 94%
- Population Pyknosed Nuclei (%) [2]: 8% and 4%
- Population Tubulin-Different-Phenotype (%) [2]: 4% and 2%
- Total Cell Count [2]: 264 and 140
- Population Apoptotic (%) [3]: 96% and 90%
- Population Fragmented Nuclei (%) [3]: 20% and 28%
- Population Healthy Nuclei (%) [3]: 70% and 66%
- Population Hoechst High Intensity Objects (%) [3]: 1% and 5%
- Population Membrane Permeable-Phenotype (%) [3]: 5% and 8%
- Population Mitochondria Different-Phenotype (%) [3]: 1% and 3%
- Population Mitotic Cells (%) [3]: 3% and 9%
- Population Normal (%) [3]: 98% and 94%
- Population Pyknosed Nuclei (%) [3]: 8% and 4%
- Population Tubulin-Different-Phenotype (%) [3]: 3% and 6%
- Total Cell Count [3]: 307 and 242
- Population Apoptotic (%) [4]: 90% and 88%
- Population Fragmented Nuclei (%) [4]: 25%
- Population Healthy Nuclei (%) [4]: 64% and 68%
- Population Hoechst High Intensity Objects (%) [4]: 1% and 5%
- Population Membrane Permeable-Phenotype (%) [4]: 5% and 8%
- Population Mitochondria Different-Phenotype (%) [4]: 3% and 4%
- Population Mitotic Cells (%) [4]: 10% and 11%
- Population Normal (%) [4]: 98% and 94%
- Population Pyknosed Nuclei (%) [4]: 10% and 5%
- Population Tubulin-Different-Phenotype (%) [4]: 2%
- Total Cell Count [4]: 304 and 167
- Population Apoptotic (%) [5]: 95% and 74%
- Population Fragmented Nuclei (%) [5]: 14% and 22%
- Population Healthy Nuclei (%) [5]: 76% and 68%
- Population Hoechst High Intensity Objects (%) [5]: 1% and 7%
- Population Membrane Permeable-Phenotype (%) [5]: 4% and 5%
- Population Mitochondria Different-Phenotype (%) [5]: 1% and 4%
- Population Normal (%) [5]: 98% and 92%
- Population Pyknosed Nuclei (%) [5]: 9%
- Population Tubulin-Different-Phenotype (%) [5]: 2% and 5%
- Total Cell Count [5]: 463 and 314
- Population Apoptotic (%) [6]: 93% and 100%
- Population Fragmented Nuclei (%) [6]: 20% and 22%
- Population Healthy Nuclei (%) [6]: 71%
- Population Hoechst High Intensity Objects (%) [6]: 2% and 3%
- Population Membrane Permeable-Phenotype (%) [6]: 5%
- Population Mitochondria Different-Phenotype (%) [6]: 2% and 3%
- Population Mitotic Cells (%) [6]: 6% and 0%
- Population Normal (%) [6]: 97% and 96%
- Population Pyknosed Nuclei (%) [6]: 8% and 5%
- Population Tubulin-Different-Phenotype (%) [6]: 3%
- Total Cell Count [6]: 413 and 235

SMILES: CC(C)CNc1nc(N2CCN(CC3CCCOC3)CC2)ncc1C(=O)NCc1ccccc1 (stereo unspecified)
- Population Apoptotic (%) [1]: 35.29% and 54.55%
- Population Fragmented Nuclei (%) [1]: 1.32% and 3.94%
- Population Healthy Nuclei (%) [1]: 85.22% and 78.74%
- Population Hoechst High Intensity Objects (%) [1]: 0%
- Population Membrane Permeable-Phenotype (%) [1]: 0.93% and 5%
- Population Mitotic Cells (%) [1]: 64.71% and 45.45%
- Population Normal (%) [1]: 100%
- Population Pyknosed Nuclei (%) [1]: 13.46% and 17.32%
- Population Tubulin-Different-Phenotype (%) [1]: 3.1% and 1%
- Total Cell Count [1]: 379 and 127
- Population Apoptotic (%) [2]: 51.14% and 36.59%
- Population Fragmented Nuclei (%) [2]: 1.76% and 7.28%
- Population Healthy Nuclei (%) [2]: 72.35% and 65.56%
- Population Hoechst High Intensity Objects (%) [2]: 0%
- Population Membrane Permeable-Phenotype (%) [2]: 22.36% and 30.3%
- Population Mitochondria Different-Phenotype (%) [2]: 72.36% and 89.9%
- Population Mitotic Cells (%) [2]: 48.86% and 63.41%
- Population Normal (%) [2]: 100%
- Population Pyknosed Nuclei (%) [2]: 25.88% and 27.15%
- Population Tubulin-Different-Phenotype (%) [2]: 97.15% and 94.95%
- Total Cell Count [2]: 340 and 151
- Population Apoptotic (%) [3]: 43.1% and 31.82%
- Population Fragmented Nuclei (%) [3]: 1.29% and 7.91%
- Population Healthy Nuclei (%) [3]: 86.27% and 76.26%
- Population Hoechst High Intensity Objects (%) [3]: 0.21% and 0%
- Population Membrane Permeable-Phenotype (%) [3]: 2.49% and 9.43%
- Population Mitotic Cells (%) [3]: 56.9% and 68.18%
- Population Normal (%) [3]: 99.79% and 100%
- Population Pyknosed Nuclei (%) [3]: 12.45% and 15.83%
- Population Tubulin-Different-Phenotype (%) [3]: 3.98% and 4.72%
- Population Apoptotic (%) [4]: 71.3% and 64%
- Population Fragmented Nuclei (%) [4]: 3.28% and 4.55%
- Population Healthy Nuclei (%) [4]: 67.21% and 62.99%
- Population Hoechst High Intensity Objects (%) [4]: 0%
- Population Membrane Permeable-Phenotype (%) [4]: 17.07% and 18.56%
- Population Mitochondria Different-Phenotype (%) [4]: 81.3% and 91.75%
- Population Mitotic Cells (%) [4]: 28.7% and 36%
- Population Normal (%) [4]: 100%
- Population Pyknosed Nuclei (%) [4]: 29.51% and 32.47%
- Population Tubulin-Different-Phenotype (%) [4]: 97.15% and 93.81%
- Total Cell Count [4]: 366 and 154
- Population Apoptotic (%) [5]: 58.06% and 46.43%
- Population Fragmented Nuclei (%) [5]: 2.14% and 3.47%
- Population Healthy Nuclei (%) [5]: 86.13% and 80.35%
- Population Hoechst High Intensity Objects (%) [5]: 0%
- Population Membrane Permeable-Phenotype (%) [5]: 1.02% and 4.32%
- Population Mitotic Cells (%) [5]: 41.94% and 53.57%
- Population Normal (%) [5]: 100%
- Population Pyknosed Nuclei (%) [5]: 11.73% and 16.18%
- Population Tubulin-Different-Phenotype (%) [5]: 2.64% and 6.47%
- Population Apoptotic (%) [6]: 80.41% and 90%
- Population Fragmented Nuclei (%) [6]: 7.04% and 6.08%
- Population Healthy Nuclei (%) [6]: 55.78% and 60.14%
- Population Hoechst High Intensity Objects (%) [6]: 0%
- Population Membrane Permeable-Phenotype (%) [6]: 13.06% and 17.98%
- Population Mitochondria Different-Phenotype (%) [6]: 79.28% and 93.26%
- Population Mitotic Cells (%) [6]: 19.59% and 10%
- Population Normal (%) [6]: 100%
- Population Pyknosed Nuclei (%) [6]: 37.19% and 33.78%
- Population Tubulin-Different-Phenotype (%) [6]: 96.4% and 88.76%
- Total Cell Count [6]: 398 and 148
